Results: ChEMBL document CHEMBL5034013, “Discovery of VNRX-7145 (VNRX-5236 Etzadroxil): An Orally Bioavailable β-Lactamase Inhibitor for Enterobacterales Expressing Ambler Class A, C, and D Enzymes” (J Med Chem, 2021)
pIC50: −log10 of the molar value.

What was measured:
[1] = Oral bioavailability in rat at 10 mg/kg administered as cassette dose measured by UPLC-MS/MS; format: ADME, organism-based; settings: in vivo, 10 mg/kg, in the assay text read “measured” for “administered as cassette dose measured”
In short: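 Ester prodrugs are given to rats by oral gavage, some as a cassette with another ester. F is the percent absolute oral bioavailability of the parent, corrected for the MW difference between prodrug and parent.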

[2] = Oral bioavailability in mouse at 5 mg/kg administered as cassette dose measured by UPLC-MS/MS analysis; format: ADME, organism-based; settings: in vivo
In short: (§1)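 Ester prodrugs are dosed orally. F is the percent absolute oral bioavailability of the parent boronate, corrected for the molecular-weight difference between prodrug and parent.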

[3] = Oral bioavailability in dog at 10 mg/kg administered as cassette dose measured by UPLC-MS/MS analysis; format: ADME, organism-based, Canis lupus familiaris; settings: in vivo; in short: as §1
[4] = Oral bioavailability in monkey at 10 mg/kg administered as cassette dose measured by UPLC-MS/MS analysis; format: ADME, organism-based, Macaca mulatta; settings: rhesus monkey, in vivo; in short: as §1
Escherichia coli [5] = assay: Antibacterial activity against Escherichia coli expressing TEM-1/SHV-12 assessed as concentration required to restore ceftibuten activity incubated for 16 to 20 hrs in presence of 1 ug/ml ceftibuten by broth microdilution method; format: functional; settings: time 16-20 hrs
Escherichia coli [6] = assay: Antibacterial activity against Escherichia coli expressing CTX-M-2 assessed as concentration required to restore ceftibuten activity incubated for 16 to 20 hrs in presence of 1 ug/ml ceftibuten by broth microdilution method; format: functional; settings: time 16-20 hrs
[7] = Inhibition of bacterial beta-lactamase SHV-5 using cefotaxime as substrate preincubated for 15 mins followed by substrate addition and measured after 10 mins by spectrophotometric analysis; set-up: species or system Bacteria
In short: (§2)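 IC50 is the mean of duplicate runs on separate days. A run was repeated automatically if it differed by more than 20% from the previous result.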

[8] = Inhibition of bacterial beta-lactamase KPC-2 using imipenem as substrate preincubated for 15 mins followed by substrate addition and measured after 10 mins by spectrophotometric analysis; set-up: species or system Bacteria; in short: as §2
Escherichia coli [9] = assay: Antibacterial activity against Escherichia coli expressing CTX-M-15/TEM-1 assessed as concentration required to restore ceftibuten activity incubated for 16 to 20 hrs in presence of 1 ug/ml ceftibuten by broth microdilution method; format: functional; settings: time 16-20 hrs
Klebsiella pneumoniae [10] = assay: Antibacterial activity against Klebsiella pneumoniae expressing SHV-12/TEM-1 assessed as concentration required to restore ceftibuten activity incubated for 16 to 20 hrs in presence of 1 ug/ml ceftibuten by broth microdilution method; format: functional; settings: time 16-20 hrs
Escherichia coli [11] = assay: Antibacterial activity against Escherichia coli 786978 expressing KPC assessed as concentration required to restore ceftibuten activity incubated for 16 to 20 hrs in presence of 1 ug/ml ceftibuten by broth microdilution method; format: functional; settings: time 16-20 hrs
Klebsiella pneumoniae [12] = assay: Antibacterial activity against Klebsiella pneumoniae 156309 expressing SHV-11/TEM-1/KPC-2 assessed as concentration required to restore ceftibuten activity incubated for 16 to 20 hrs in presence of 1 ug/ml ceftibuten by broth microdilution method; format: functional; settings: time 16-20 hrs
Escherichia coli [13] = assay: Antibacterial activity against Escherichia coli J53 expressing SHV-5/TEM-1/AmpC assessed as concentration required to restore ceftibuten activity incubated for 16 to 20 hrs in presence of 1 ug/ml ceftibuten by broth microdilution method; format: functional; settings: time 16-20 hrs
Klebsiella pneumoniae [14] = assay: Antibacterial activity against Klebsiella pneumoniae 196477 expressing AmpC/CMY-2/TEM-1/CTX-M-15 assessed as concentration required to restore ceftibuten activity incubated for 16 to 20 hrs in presence of 1 ug/ml ceftibuten by broth microdilution method; format: functional; settings: time 16-20 hrs
Escherichia coli [15] = assay: Antibacterial activity against Escherichia coli 664507 expressing OXA-48 assessed as concentration required to restore ceftibuten activity incubated for 16 to 20 hrs in presence of 1 ug/ml ceftibuten by broth microdilution method; format: functional; settings: time 16-20 hrs
In short: (§3)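 Tested against a 25-strain challenge panel of clinical E. coli and K. pneumoniae isolates carrying ESBL (n = 5), KPC (n = 11), class C (n = 4) or OXA-48 (n = 5) β-lactamases. Ceftibuten was held at 1 μg/mL while the BLI concentration varied. The read-out was the BLI concentration that rescued ceftibuten activity.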

Klebsiella pneumoniae [16] = assay: Antibacterial activity against Klebsiella pneumoniae expressing OXA-48 assessed as concentration required to restore ceftibuten activity incubated for 16 to 20 hrs in presence of 1 ug/ml ceftibuten by broth microdilution method; format: functional; settings: time 16-20 hrs
Klebsiella pneumoniae [17] = assay: Antibacterial activity against Klebsiella pneumoniae expressing TEM-1/SHV-12 assessed as concentration required to restore ceftibuten activity incubated for 16 to 20 hrs in presence of 1 ug/ml ceftibuten by broth microdilution method; format: functional; settings: time 16-20 hrs
Klebsiella pneumoniae [18] = assay: Antibacterial activity against Klebsiella pneumoniae expressing SHV-5/KPC-2/TEM-1 assessed as concentration required to restore ceftibuten activity incubated for 16 to 20 hrs in presence of 1 ug/ml ceftibuten by broth microdilution method; format: functional; settings: time 16-20 hrs
Escherichia coli [19] = assay: Antibacterial activity against Escherichia coli expressing AmpC/SHV-12/CTX-M-15/TEM-1 assessed as concentration required to restore ceftibuten activity incubated for 16 to 20 hrs in presence of 1 ug/ml ceftibuten by broth microdilution method; format: functional; settings: time 16-20 hrs
Klebsiella pneumoniae [20] = assay: Antibacterial activity against Klebsiella pneumoniae expressing SHV-1/TEM-1/KPC-2 assessed as concentration required to restore ceftibuten activity incubated for 16 to 20 hrs in presence of 1 ug/ml ceftibuten by broth microdilution method; format: functional; settings: time 16-20 hrs
Klebsiella pneumoniae [21] = assay: Antibacterial activity against Klebsiella pneumoniae expressing SHV-11/TEM-1/KPC-3 assessed as concentration required to restore ceftibuten activity incubated for 16 to 20 hrs in presence of 1 ug/ml ceftibuten by broth microdilution method; format: functional; settings: time 16-20 hrs
Klebsiella pneumoniae [22] = assay: Antibacterial activity against Klebsiella pneumoniae expressing SHV-12/TEM-1/KPC-2/AmpC assessed as concentration required to restore ceftibuten activity incubated for 16 to 20 hrs in presence of 1 ug/ml ceftibuten by broth microdilution method; format: functional; settings: time 16-20 hrs
Klebsiella pneumoniae [23] = assay: Antibacterial activity against Klebsiella pneumoniae expressing KPC-3/TEM-1/AmpC assessed as concentration required to restore ceftibuten activity incubated for 16 to 20 hrs in presence of 1 ug/ml ceftibuten by broth microdilution method; format: functional; settings: time 16-20 hrs
Escherichia coli [24] = assay: Antibacterial activity against Escherichia coli 849121 expressing KPC assessed as concentration required to restore ceftibuten activity incubated for 16 to 20 hrs in presence of 1 ug/ml ceftibuten by broth microdilution method; format: functional; settings: time 16-20 hrs
Klebsiella pneumoniae [25] = assay: Antibacterial activity against Klebsiella pneumoniae 845661 expressing KPC assessed as concentration required to restore ceftibuten activity incubated for 16 to 20 hrs in presence of 1 ug/ml ceftibuten by broth microdilution method; format: functional; settings: time 16-20 hrs
Klebsiella pneumoniae [26] = assay: Antibacterial activity against Klebsiella pneumoniae 845670 expressing KPC assessed as concentration required to restore ceftibuten activity incubated for 16 to 20 hrs in presence of 1 ug/ml ceftibuten by broth microdilution method; format: functional; settings: time 16-20 hrs
Escherichia coli [27] = assay: Antibacterial activity against Escherichia coli SI-P026TC expressing CMY-2/TEM-1 assessed as concentration required to restore ceftibuten activity incubated for 16 to 20 hrs in presence of 1 ug/ml ceftibuten by broth microdilution method; format: functional; settings: time 16-20 hrs
Klebsiella pneumoniae [28] = assay: Antibacterial activity against Klebsiella pneumonia 217917 expressing CMY-2/TEM-1 assessed as concentration required to restore ceftibuten activity incubated for 16 to 20 hrs in presence of 1 ug/ml ceftibuten by broth microdilution method; format: functional; settings: time 16-20 hrs; in short: as §3
Klebsiella pneumoniae [29] = assay: Antibacterial activity against Klebsiella pneumonia DOV expressing OXA-48 assessed as concentration required to restore ceftibuten activity incubated for 16 to 20 hrs in presence of 1 ug/ml ceftibuten by broth microdilution method; format: functional; settings: time 16-20 hrs; in short: as §3
Klebsiella pneumoniae [30] = assay: Antibacterial activity against Klebsiella pneumonia SI-C05 expressing OXA-48 assessed as concentration required to restore ceftibuten activity incubated for 16 to 20 hrs in presence of 1 ug/ml ceftibuten by broth microdilution method; format: functional; settings: time 16-20 hrs; in short: as §3
Escherichia coli [31] = assay: Antibacterial activity against Escherichia coli 664520 expressing OXA-48 assessed as concentration required to restore ceftibuten activity incubated for 16 to 20 hrs in presence of 1 ug/ml ceftibuten by broth microdilution method; format: functional; settings: time 16-20 hrs; in short: as §3
[32] = Apparent permeability across apical to basolateral side in human Caco-2 cells at 5 uM measured after 2 hrs by LC-MS/MS method; format: ADME, cell-based; settings: caco-2, 2 h
[33] = Apparent permeability across basolateral to apical side in human Caco-2 cells at 5 uM measured after 2 hrs by LC-MS/MS method; format: ADME, cell-based; settings: caco-2, 2 h
[34] = AUC in mouse at 1.2 mg/kg, sc; format: ADME, organism-based; set-up: dose 1.2 mg/kg; settings: in vivo
[35] = AUC in mouse at 12 mg/kg, sc; format: ADME, organism-based; set-up: dose 12 mg/kg; settings: in vivo
In short: (§4)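 Single-dose pharmacokinetics of the parent BLI in mice given subcutaneously at 1.2, 12 and 38 mg/kg. The AUC is reported in mg∗h/L and was used to check dose proportionality. The study was run to choose dosing regimens for the murine ascending UTI efficacy model.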

[36] = AUC in mouse at 38 mg/kg, sc; format: ADME, organism-based; set-up: dose 38 mg/kg; settings: in vivo; in short: as §4
Escherichia coli [37] = assay: (§5) In vivo antibacterial activity against Escherichia coli expressing TEM-1/CTX-M-15 infected in C3H/HeJ mouse assessed as log10 reduction in CFU in kidney administration of compound:ceftibuten 1:1 ratio at 1 to 300 mg/kg, sc every 12 hrs for 3 days starting from 4 days post infection and measured at 7 days post infection (reference value: 6.7 log10CFU); format: functional; settings: dose 1-300 mg/kg; time 3 day
Escherichia coli [38] = assay: as §5, with “urine” for “kidney”; format: functional; settings: dose 1-300 mg/kg; time 3 day
Escherichia coli [39] = assay: In vivo antibacterial activity against Escherichia coli expressing TEM-1/CTX-M-15 infected in C3H/HeJ mouse assessed as log10 reduction in CFU in bladder administration of compound:ceftibuten 1:1 ratio at 1 to 300 mg/kg, sc every 12 hrs for 3 days starting from 4 days post infection and measured at 7 days post infection (reference value: 5.8 log10CFU); settings: dose 1-300 mg/kg; time 3 day

CCC(=O)N[C@H]1Cc2cccc(C(=O)OCOC(=O)C(C)(C)C)c2OB1O
bioavailability [1]: 99% | bioavailability [2]: 42% | bioavailability [3]: 42% | bioavailability [4]: 52%

CCC(=O)N[C@H]1Cc2cccc(C(=O)O)c2OB1O [LEDABORBACTAM]
Activity (Escherichia coli [5]): 0.03 µg/mL | Activity (Escherichia coli [6]): 0.004 µg/mL | pIC50 [7]: 6.90 | pIC50 [8]: 7.10 | Activity (Escherichia coli [9]): 0.12 µg/mL | Activity (Klebsiella pneumoniae [10]): 0.06 µg/mL | Activity (Escherichia coli [11]): 0.5 µg/mL | Activity (Klebsiella pneumoniae [12]): 0.5 µg/mL | Activity (Escherichia coli [13]): 0.03 µg/mL | Activity (Klebsiella pneumoniae [14]): 0.016 µg/mL | Activity (Escherichia coli [15]): 0.03 µg/mL | Activity (Klebsiella pneumoniae [16]): 1 µg/mL | Activity (Klebsiella pneumoniae [17]): 0.016 µg/mL | Activity (Klebsiella pneumoniae [18]): <=0.002 ug ml-1 | Activity (Escherichia coli [19]): 0.016 µg/mL | Activity (Klebsiella pneumoniae [20]): 1 µg/mL | Activity (Klebsiella pneumoniae [21]): 0.06 µg/mL | Activity (Klebsiella pneumoniae [22]): 0.25 µg/mL | Activity (Klebsiella pneumoniae [23]): 0.5 µg/mL | Activity (Escherichia coli [24]): <=0.002 ug ml-1 | Activity (Klebsiella pneumoniae [25]): 2 µg/mL | Activity (Klebsiella pneumoniae [26]): <=0.002 ug ml-1 | Activity (Escherichia coli [27]): 0.5 µg/mL | Activity (Klebsiella pneumoniae [28]): 0.12 µg/mL | Activity (Klebsiella pneumoniae [29]): 0.016 µg/mL | Activity (Klebsiella pneumoniae [30]): 0.03 µg/mL | Activity (Escherichia coli [31]): 1 µg/mL | Papp [32]: 0.11 10^-6 cm/s | Papp [33]: 0.15 10^-6 cm/s | AUC [34]: 7800 ng·h/mL | AUC [35]: 76000 ng·h/mL | AUC [36]: 250000 ng·h/mL | Activity (Escherichia coli [37]): 2 log10CFU/ml | Activity (Escherichia coli [38]): 4 log10CFU/ml | Activity (Escherichia coli [39]): 3.2 log10CFU/ml
